Tb MetRS inh = Trypanosoma brucei MetRS inhibition. purified T. brucei MetRS, ATP depletion, Kinase-Glo luminescence. inhibition, % at 11.9 µM. 0.4% of 360,000 active. AID 624268;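 active = inhibition above a per-plate cutoff of the control wells' mean inhibition plus 3 SD, cut at about 5.5% in these data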
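assay system = parasite MetRS enzyme | timing = 15 min preincubation, 2 h reaction, all 25 °C | evaluation = percent inhibition relative to median high and low control wells | medium = HEPES buffer containing pyrophosphatase, BSA, spermine, DTT | compound = single dose, 11.9 µM final nominal, 0.9% final DMSO | detection = Kinase-Glo luminescence, ATP depletion format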
bovine MsrA act = activators of bovine methionine sulfoxide reductase A; purified bovine MsrA, absorbance read-out; activation, % at 10.6 µM; 0.3% of 360,000 active; AID 602163; in the data active = activation above about 7.5%
AHR activator = activators of human aryl hydrocarbon receptor. P35869. AHR-responsive luciferase reporter cells, luminescence. activation, % at 5 µM. 2.5% of 320,000 active; in the data active = activation above about 47%
Target sequence (P35869 whole entry, looked up): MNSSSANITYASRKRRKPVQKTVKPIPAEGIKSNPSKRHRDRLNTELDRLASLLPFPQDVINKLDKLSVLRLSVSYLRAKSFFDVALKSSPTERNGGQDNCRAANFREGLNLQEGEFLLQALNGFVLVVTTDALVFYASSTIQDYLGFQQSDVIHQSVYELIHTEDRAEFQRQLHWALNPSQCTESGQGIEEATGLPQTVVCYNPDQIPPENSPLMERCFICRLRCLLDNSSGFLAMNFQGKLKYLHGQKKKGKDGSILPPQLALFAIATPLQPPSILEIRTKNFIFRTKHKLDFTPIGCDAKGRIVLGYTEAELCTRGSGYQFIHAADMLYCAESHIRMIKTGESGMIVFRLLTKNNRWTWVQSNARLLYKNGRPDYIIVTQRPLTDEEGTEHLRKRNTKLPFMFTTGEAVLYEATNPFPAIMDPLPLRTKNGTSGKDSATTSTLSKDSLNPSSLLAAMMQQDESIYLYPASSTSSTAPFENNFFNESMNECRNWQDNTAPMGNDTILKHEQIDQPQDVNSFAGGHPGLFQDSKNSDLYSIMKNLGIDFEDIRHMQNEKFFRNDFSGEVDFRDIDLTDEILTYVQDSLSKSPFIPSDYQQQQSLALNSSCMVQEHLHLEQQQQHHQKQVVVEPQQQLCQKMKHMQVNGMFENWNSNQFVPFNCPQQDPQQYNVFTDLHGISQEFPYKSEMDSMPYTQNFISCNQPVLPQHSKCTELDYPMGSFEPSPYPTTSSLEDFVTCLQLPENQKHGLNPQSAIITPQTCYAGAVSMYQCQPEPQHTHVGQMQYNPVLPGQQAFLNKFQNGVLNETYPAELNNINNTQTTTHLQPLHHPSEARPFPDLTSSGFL
MsrA inh = bovine MsrA inhibition. purified bovine MsrA, absorbance read-out. inhibition, % at 15.5 µM. 0.75% of 360,000 active; in the data active = inhibition above about 4.5%
AI-2 QS mod = modulators of Vibrio harveyi AI-2 quorum sensing system | Vibrio harveyi JMH597 AI-2 luminescence/OD600 ratio, 9 h; stronger effect = lower value; strain lacks LuxN and CqsS sensors; 0 = neutral-control median | activity change, % at 7.5 µM | 0.4% of 300,000 active | AID 2094; in the data active = activity change below about -75%, passing the limit was not always enough;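 note: luminescence divided by OD600 gain over 9 h not by final OD600 alone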
m5-HT2A agonist = agonists of mouse serotonin 5-HT2A receptor (HTR2A) | AID 624169 | CHO-K1 mHTR2A beta-arrestin complementation, luminescence; percent of 30 µM serotonin response | P35363 | 0.66% of 360,000 active | activation, % at 7.6 µM;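 active = activation above a run cutoff, the mean activation of all tested compounds plus 3 SD, cut at about 14% in these data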
Of the large screens only hits and unclear results are named; the others gave an inactive call. Shown are actives, neighbours in structure and some others; about 4.4% of the full set was active somewhere.

O=C(CC1Nc2ccccc2NC1=O)Nc1cc(Cl)cc(Cl)c1 (centres undefined)	AHR activator 48
CC(CNC(=O)[C@@H](Cc1ccccc1)NC(=O)[C@H]1O[C@@H](n2ccc(=O)[nH]c2=O)[C@H](O)[C@@H]1O)c1ccccc1 (some centres undefined)	none (no result: Tb MetRS inh, bovine MsrA act, AHR activator, AI-2 QS mod, m5-HT2A agonist)
Cn1c2c(c(=O)n(C)c1=O)C(C(F)(F)F)(C(F)(F)F)N=C(c1ccc(Cl)cc1)N2	none (no result: MsrA inh)
COc1cccc2c1nc(C)c1cc(C)oc12	AHR activator 62
Cc1ccccc1C(=O)Nc1ccccc1C(=O)N/N=C\c1ccco1	none
O=C(COc1ccccc1)NCC(=O)N1CCCCCC1	none (no result: AI-2 QS mod)
COc1ccc(CC(=O)Nc2cc(C)ccc2O)cc1OC	AI-2 QS mod -78.0
O=[N+]([O-])c1cccc(-c2ccc(/C=N/NC(=S)Nc3cccc(F)c3)o2)c1	AHR activator 49
CCCNC(=O)c1ccc2c(=O)c(O)c(-c3cccc(Br)c3)[nH]c2c1	none
Cn1nnc2cc(C(=O)Nc3ccccc3)ccc21	none
COC(=O)[C@]12C[C@H](CC(=O)NCCC(C)C)C(=O)N(CCC3=CCCCC3)C1=C[C@H](COCc1ccccc1)O[C@@H]2C	none (no result: Tb MetRS inh, bovine MsrA act, AHR activator, AI-2 QS mod, m5-HT2A agonist)
CCOC(=O)c1[nH]c2cc3c(cc2c1NC(=O)CN1CCN(CCO)CC1)OCO3	none
CCN(CC)c1ccc(/C=N/n2c(=S)[nH]nc(C)c2=O)cc1	MsrA inh 4.7
CC(C)c1nc2oc3ccccc3c(=O)c2c(=O)n1-c1ccccc1	AHR activator 103.3 (no result: MsrA inh)
CNc1ncnc2c1ncn2[C@H]1CN(Cc2cccc3ccccc23)C[C@@H](CO)O1	none (no result: AHR activator, AI-2 QS mod)
COc1ccc(C(=O)/C(=C/c2cccs2)c2nc3ccccc3o2)cc1	none
Cc1[nH]c2ccccc2c1/C=N/NC(=O)CNC(=O)Cc1ccccc1	none
O=c1[nH]c(/C=C\c2ccc(O)c(Cl)c2)nc(O)c1[N+](=O)[O-]	MsrA inh 4.6
COc1ccccc1-c1cc(C(=O)N2CCN(S(=O)(=O)c3ccc(C)cc3)CC2)[nH]n1	none
O=C(/C=C/c1ccc(Br)cc1)NC(=S)NNC(=O)c1ccco1	AI-2 QS mod -100.0
Cc1nnc(NC(=O)CSc2ccc(-c3ccco3)nn2)s1	none
O=C(CC1SC(=O)N(Cc2cccc3ccccc23)C1=O)Nc1nccs1 (centres undefined)	AHR activator 71.4
O=C(NCc1ccccc1Cl)c1cc2ccccc2oc1=O	none
O=C(Nc1ccc(Br)cc1)c1cccc(S(=O)(=O)Nc2ccccn2)c1	AHR activator 61
Cc1cc(C(=O)Nc2cccnc2)on1	m5-HT2A agonist 15
CCOc1ccc(-c2nnc3ccc(SCC(=O)N4CCCCC4)nn23)cc1	none
COc1ccccc1Cc1c(-c2ccccc2)nc2ccc(Cl)cn12	none (no result: AHR activator, AI-2 QS mod)
CCCCCC(=O)C(=O)c1ccc(O)cc1O	MsrA inh 4.6
CS(=O)(=O)c1ccc2nc(NC(=O)c3cccs3)sc2c1	MsrA inh 6.8 (no result: AI-2 QS mod)
Cc1cccc(CN2CCN(C3CN(Cc4cn(Cc5ccc(F)cc5)nn4)S(=O)(=O)C3)CC2)c1 (centres undefined)	none (no result: AHR activator, AI-2 QS mod)
CNC(=S)N/N=C(\C)c1ccc2c(c1)OCCO2	AHR activator 48.4
COc1ccc(NC(=O)OC[C@@H]2CSCCS(=O)(=O)N2)cc1	none (no result: Tb MetRS inh, bovine MsrA act, AHR activator, AI-2 QS mod, m5-HT2A agonist)
Cc1ccc(C(=O)Nc2cccnc2)cc1S(=O)(=O)N1CCOCC1	none
Brc1ccccc1-c1nc2c3ccccc3ncn2n1	AHR activator 66 (no result: AI-2 QS mod)
Nc1ccccc1C#Cc1ccccc1	none
Cc1nnc(C)n1N1C(=O)c2cccc3cccc(c23)C1=O	none
CCN(CC)S(=O)(=O)c1ccc(NC(=S)Nc2ccc(F)cc2)cc1	none
COc1ccc(NC(=O)c2ccco2)cc1NC(=O)c1cc2ccccc2o1	AHR activator 62
COc1ccc(NC(=O)c2cccnc2)cc1OCC(C)C	AHR activator 50.5 (no result: AI-2 QS mod)
CC1=C(C(=O)N(C)C)CC(CC(=O)NCCCCc2ccccc2)C(=O)N1CCCN1CCCC1=O (centres undefined)	none (no result: AHR activator, AI-2 QS mod)
COc1ccc(CCNC(=O)CCOc2cc(C)ccc2C)cc1OC	none (no result: AHR activator)
Cc1ccc(S(=O)(=O)N(C)c2ccc(OCC(=O)Nc3nc4c(ccc5ccccc54)s3)cc2)cc1	AHR activator 47
Cc1oc2cc3oc(=O)c(CCC(=O)NCCCN4CCOCC4)c(C)c3cc2c1C	none
COCc1[nH]nc2c1C(c1ccc(Br)cc1)N(c1ccc(OC)cc1)C2=O (centres undefined)	none (no result: Tb MetRS inh, bovine MsrA act, AHR activator, AI-2 QS mod, m5-HT2A agonist)
Cc1ccc2nc(NC(=O)c3cccs3)sc2c1	AHR activator 64 (no result: AI-2 QS mod)
O=S(=O)(Nc1ccc(C(F)(F)F)cc1)c1cccs1	AI-2 QS mod -84.9
Cc1cc(N2CCNC[C@H]2C)ccc1N1CCS(=O)(=O)CC1	none (no result: Tb MetRS inh, bovine MsrA act, AHR activator, AI-2 QS mod, m5-HT2A agonist)
COc1cc2c(cc1OC)C(c1ccc(C(F)(F)F)cc1)CC(=O)N2 (centres undefined)	AHR activator 54 (no result: AI-2 QS mod)
COc1ccc(NC(=S)N2CCN(CCN3C(=O)c4cccc5cccc(c45)C3=O)CC2)cc1	AHR activator 97
COc1ccc(CNC(=O)c2ccc(N3CCOCC3)c([N+](=O)[O-])c2)cc1	none
O=C(NC1CC1)c1cccc(NC(=O)c2cnn(-c3ccccc3)n2)c1	AHR activator 59 (no result: AI-2 QS mod)
COc1cccc(C(=O)/C=C2\NCCc3cc(OC)c(OC)cc32)c1	AHR activator 52.6
COc1ccc(Cc2c(O)nc(SCC(=O)c3ccc(OC)cc3)[nH]c2=O)cc1	none
Cc1cc(C)nc(NC(=O)c2cc3ccccc3o2)n1	none
COCCNc1nc(-c2ccccc2)nc2ccccc12	none
Cc1nn(CC(=O)NC(C)c2ccccc2)c(=O)c2ccccc12 (centres undefined)	none
CC(=O)[C@@]1(O)Cc2c(O)c3c(c(O)c2[C@H](O[C@H]2C[C@H](N)[C@H](O)[C@H](C)O2)C1)C(=O)c1ccccc1C3=O	MsrA inh 4.6 (no result: AHR activator, AI-2 QS mod)
COc1ccccc1-c1nn2c(=O)cc(C)nc2s1	AHR activator 62
COc1ccc(C2NC(=O)c3ccccc3N2)cc1OC (centres undefined)	AHR activator 47.5
Cc1oc2c(c1C(=O)Nc1cccc3ccccc13)CCCC2	none
Cc1ccc(NC(=O)c2cc(=O)c3ccccc3o2)cc1	AHR activator 55
C/C(O)=C(/C=Nc1ccccc1)C(=O)Nc1ccccc1	AHR activator 48
Cc1cc(C)c(S(=O)(=O)Nc2ncn[nH]2)cc1C	none (no result: AI-2 QS mod)
COc1ccc(Cc2nnc3sc(SCC(=O)Nc4ccccc4)nn3c2=O)cc1OC	none
CCN(CC)CCCNC(=O)c1[nH]c2ccccc2c1Sc1ccc(Cl)cc1	none
CCOC(=O)Cc1c(C)nc2c(-c3ccccc3)cnn2c1C	AHR activator 54.4
Cn1c(O)c(C2=c3ccccc3=NC2=O)sc1=Nc1ccc(Cl)cc1	AHR activator 56
Cc1ccc(NC(=O)c2cncc(Br)c2)cc1S(=O)(=O)N(C)C	AHR activator 66.6

Assay outcomes as filed in PubChem.
